Activity calls are given as the source filed them. No cut-off for these calls is given here.
Assays:
[1] = test system: Mus musculus; test: Reduction of hyperinsulinemia in DIO C57BL/6 mouse model at 100 mg/kg, po after 4 weeks; format: functional, organism-based; set-up: dose 100 mg/kg
[2] = species on record: Mus musculus; test: Reduction of insulin level in chow-fed C57BL/6 mouse; format: functional, organism-based
[3] = test system: Mus musculus; test: Increase in mitochondrial capacity in DIO C57BL/6 mouse model assessed as citrate synthase activity at 100 mg/kg, po after 10 weeks; format: functional; conditions: in the assay text read “after 11 weeks” for “after 10 weeks”
Procedure, shortened: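 Citrate synthase activity in gastrocnemius and epididymal white adipose tissue after 11 weeks of daily oral dosing in high-fat-fed C57BL/6 mice; five mice per group closest to the group's mean fasting glucose were selected.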

[4] = test system: Mus musculus; test: Reduction of blood glucose level in diabetic Lep ob/ob mouse model at 100 mg/kg, po after 1 week; format: functional, organism-based; set-up: dose 100 mg/kg
Procedure, shortened: (§1)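 ob/ob mice received at 6 weeks, kept on 60%-fat diet from at least one week before study; ~40-45 g; grouped by body weight and glucose; once-daily oral gavage in 2% HPMC + 0.2% DOSS. One-way ANOVA with Dunnett's test vs control, p<0.05.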

[5] = test system: Rattus norvegicus; test: Reduction of blood insulin level in po dosed Zucker fa/fa rat after 3 weeks by glucose tolerance test; format: functional
Procedure, shortened: (§2)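 On day 26 of daily oral dosing, fa/fa Zucker rats fasted 5 h, then gavaged with 1 g/kg dextrose; tail-vein glucose at 0, 15, 30, 60, 90 min; plasma for insulin at 0, 15, 30, 60 min.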

[6] = test system: Rattus norvegicus; test: Increase in glucose infusion rate required to maintain euglycaemia in po dosed Zucker fa/fa rat relative to control; format: functional
Procedure, shortened: (§3)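 Cannulated 10-week-old fa/fa Zucker rats, unrestrained. D-[3-3H]glucose prime 7.5 μCi, then infused at 0.167 μCi/min; basal samples at -10 and 0 min for hepatic glucose production. From 0 min, insulin at 25 mU/kg/min plus variable 50% dextrose infusion; plasma insulin and FFA at 0 and 120 min.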

[7] = test system: Rattus norvegicus; test: Increase in glucose disposal rate in po dosed Zucker fa/fa rat relative to control; format: functional; procedure, shortened: as §3
[8] = test system: Rattus norvegicus; test: Increase in insulin-induced glucose disposal rate into skeletal muscle in po dosed Zucker fa/fa rat relative to control; format: functional
[9] = test system: Rattus norvegicus; test: Increase in insulin sensitivity in po dosed Zucker fa/fa rat assessed as hepatic glucose production relative to control; format: functional, organism-based; procedure, shortened: as §3
[10] = test system: Rattus norvegicus; test: Increase in adipose insulin sensitivity in po dosed Zucker fa/fa rat assessed as plasma free fatty acid level relative to control; format: functional; procedure, shortened: as §3
[11] = species on record: Rattus norvegicus; test: Reduction in hepatic gluconeogenesis in Zucker fa/fa rat assessed as glucose response by pyruvate tolerance test relative to control; format: functional, organism-based
Procedure, shortened: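 Day 22 of daily oral dosing in fa/fa Zucker rats: after overnight fast, sodium pyruvate 1 g/kg ip in 0.9% NaCl; tail-vein glucose at 0, 30, 40, 50, 60 and 90 min.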

[12] = target: T1, NAD-dependent protein deacetylase sirtuin-1 (Homo sapiens) (UniProt Q96EB6); test: Activation of human SIRT1 assessed as decrease in Km of enzyme for acetylated peptide substrate by mass spectrometry assay
T1 sequence (whole entry): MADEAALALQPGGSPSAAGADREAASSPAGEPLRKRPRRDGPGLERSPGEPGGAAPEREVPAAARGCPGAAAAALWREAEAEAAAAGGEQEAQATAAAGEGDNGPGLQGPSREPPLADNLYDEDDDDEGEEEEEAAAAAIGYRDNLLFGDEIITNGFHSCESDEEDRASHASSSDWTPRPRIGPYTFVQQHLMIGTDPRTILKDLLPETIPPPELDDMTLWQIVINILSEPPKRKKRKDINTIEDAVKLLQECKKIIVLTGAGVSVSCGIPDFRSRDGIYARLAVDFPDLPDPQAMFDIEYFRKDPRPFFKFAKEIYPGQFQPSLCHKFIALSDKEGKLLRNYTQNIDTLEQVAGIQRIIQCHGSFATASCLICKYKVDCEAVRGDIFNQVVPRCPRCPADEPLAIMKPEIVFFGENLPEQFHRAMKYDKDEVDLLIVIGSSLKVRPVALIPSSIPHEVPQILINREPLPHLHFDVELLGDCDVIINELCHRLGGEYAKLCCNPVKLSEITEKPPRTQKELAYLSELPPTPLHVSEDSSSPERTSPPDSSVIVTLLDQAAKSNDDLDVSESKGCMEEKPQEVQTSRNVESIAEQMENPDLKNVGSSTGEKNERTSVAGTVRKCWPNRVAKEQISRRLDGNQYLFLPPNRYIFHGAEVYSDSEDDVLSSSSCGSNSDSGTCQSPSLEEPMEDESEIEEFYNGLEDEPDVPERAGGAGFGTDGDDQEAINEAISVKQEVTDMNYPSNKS

[13] = test system: Mus musculus; test: Reduction of glucose levels in DIO C57BL/6 mouse model at 100 mg/kg, po during insulin tolerance test; format: functional, organism-based; set-up: dose 100 mg/kg
Procedure, shortened: (§4)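 Male C57BL/6 mice, started at nine weeks, fed 60%-fat diet until mean weight ~40 g; 6-10 per group; once-daily oral gavage in 2% HPMC + 0.2% DOSS. Fed glucose at 2, 4, 6, 8, 10 weeks; IPGTT after 5 weeks; ITT after 10 weeks. One-way ANOVA with Dunnett's test vs control, p<0.05.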

[14] = test system: Mus musculus; test: Effect on body weight in diabetic Lep ob/ob mouse model at 100 mg/kg, po; format: functional, organism-based; set-up: dose 100 mg/kg; procedure, shortened: as §1
[15] = test system: Rattus norvegicus; test: Reduction of blood glucose level in po dosed Zucker fa/fa rat assessed as glucose level after 3 weeks by glucose tolerance test; format: functional; procedure, shortened: as §2
[16] = target: T1, NAD-dependent protein deacetylase sirtuin-1 (Homo sapiens); test: Activation of human SIRT1-D (219-664) construct by mass spectrometry assay relative to control
[17] = target: T1, NAD-dependent protein deacetylase sirtuin-1 (Homo sapiens); test: Activation of human SIRT1-F (230-664) construct by mass spectrometry assay relative to control
[18] = target: T1, NAD-dependent protein deacetylase sirtuin-1 (Homo sapiens); test: Activation of human SIRT1-G (235-664) construct by mass spectrometry assay relative to control
[19] = target: T1, NAD-dependent protein deacetylase sirtuin-1 (Homo sapiens); test: Activation of human SIRT1-H (240-664) construct by mass spectrometry assay relative to control
[20] = target: T1, NAD-dependent protein deacetylase sirtuin-1 (Homo sapiens); test: Activation of human SIRT1 expressed in Escherichia coli BL21 by mass spectrometry assay
[21] = target: T2, NAD-dependent protein deacetylase sirtuin-2 (Homo sapiens, UniProt Q8IXJ6); test: Activation of SIRT2 by mass spectrometry assay
T2 sequence (Q8IXJ6 whole entry): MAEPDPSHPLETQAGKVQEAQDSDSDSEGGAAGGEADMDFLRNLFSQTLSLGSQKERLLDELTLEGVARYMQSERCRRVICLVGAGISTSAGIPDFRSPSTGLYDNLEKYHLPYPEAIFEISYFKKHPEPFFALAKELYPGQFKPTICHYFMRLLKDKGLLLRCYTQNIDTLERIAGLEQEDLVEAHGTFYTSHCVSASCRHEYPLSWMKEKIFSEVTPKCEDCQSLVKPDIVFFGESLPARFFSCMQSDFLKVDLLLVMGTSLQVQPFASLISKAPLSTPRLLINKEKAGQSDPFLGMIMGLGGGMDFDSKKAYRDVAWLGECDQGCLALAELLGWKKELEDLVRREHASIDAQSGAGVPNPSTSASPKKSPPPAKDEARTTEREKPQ

[22] = target: T3, NAD-dependent protein deacetylase sirtuin-3, mitochondrial (Homo sapiens, UniProt Q9NTG7); test: Activation of SIRT3 by mass spectrometry assay
T3 sequence (Q9NTG7 whole entry): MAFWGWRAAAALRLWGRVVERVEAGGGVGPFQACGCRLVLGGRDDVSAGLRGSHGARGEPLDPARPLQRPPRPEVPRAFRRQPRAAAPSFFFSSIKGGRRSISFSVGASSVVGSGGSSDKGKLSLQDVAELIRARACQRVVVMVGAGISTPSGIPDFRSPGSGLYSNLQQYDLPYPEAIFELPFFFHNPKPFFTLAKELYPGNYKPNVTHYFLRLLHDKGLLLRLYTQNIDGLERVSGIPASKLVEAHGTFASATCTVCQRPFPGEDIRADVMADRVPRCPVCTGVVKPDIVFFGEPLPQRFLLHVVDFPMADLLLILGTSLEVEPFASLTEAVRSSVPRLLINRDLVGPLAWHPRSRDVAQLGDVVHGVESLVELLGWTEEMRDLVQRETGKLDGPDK

[23] = target: T1, NAD-dependent protein deacetylase sirtuin-1 (Homo sapiens); test: Activation of SIRT1 in human U2OS cells assessed as decrease in p53 deacetylation level at 0.10 uM; format: cell-based
Procedure, shortened: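 U-2 OS cells seeded 1.5 × 10⁴/well; compounds in DMSO added after 24 h, then doxorubicin 1 μg/ml final to induce p53. Fixed, permeabilized, immunostained for Ac-Lys382-p53 and beta-tubulin, infrared scan; background-corrected acetyl signal normalized to tubulin, then to vehicle as % acetylated p53. Replicate plates co-treated with a SIRT1-specific inhibitor.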

[24] = target: T1, NAD-dependent protein deacetylase sirtuin-1 (Homo sapiens); test: Activation of human SIRT1-A (156-664) construct by mass spectrometry assay relative to control
[25] = target: T1, NAD-dependent protein deacetylase sirtuin-1 (Homo sapiens); test: Activation of human SIRT1-B (172-664) construct by mass spectrometry assay relative to control
[26] = target: T1, NAD-dependent protein deacetylase sirtuin-1 (Homo sapiens); test: Activation of human SIRT1-C construct by mass spectrometry assay relative to control
[27] = target: T1, NAD-dependent protein deacetylase sirtuin-1 (Homo sapiens); test: Activation of human SIRT1-E (225-664) construct by mass spectrometry assay relative to control
[28] = Bioavailability in C57BL/6 mouse at 100 mg/kg/day, po; format: ADME, organism-based; conditions: in vivo
Procedure, shortened: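 Male C57BL/6 mice (18-22 g, 3 per group per time point). Oral dosing by gavage in 2% HPMC + 0.2% DOSS, compared with tail-vein iv dosing in 10% ethanol/40% PEG/50% water.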

[29] = Terminal half life in C57BL/6 mouse at 100 mg/kg/day, po; format: ADME, organism-based; set-up: route oral; conditions: in vivo
Procedure, shortened: (§5)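 Oral gavage in 2% HPMC + 0.2% DOSS (hydrochloride salt) to male C57BL/6 mice, 18-22 g, 3 per dose group per time point; blood taken at 5, 30, 120 and 360 min after dosing after CO2 sacrifice; plasma drug levels measured.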

[30] = AUC in C57BL/6 mouse at 100 mg/kg/day, po; format: ADME, organism-based; set-up: route oral; conditions: plasma; procedure, shortened: as §5
[31] = Bioavailability in Sprague-Dawley rat administered at 10 mg/kg, iv; format: ADME, organism-based; conditions: in vivo
[32] = Terminal half life in Sprague-Dawley rat at 100 mg/kg/day, po; format: ADME, organism-based; set-up: route oral; conditions: in vivo
[33] = AUC in Sprague-Dawley rat at 100 mg/kg/day, po; format: ADME, organism-based; set-up: route oral; conditions: plasma
[34] = test system: Mus musculus; test: Reduction of fasting blood glucose in DIO C57BL/6 mouse model at 100 mg/kg, po assessed as glucose level by glucose tolerance test; format: functional; procedure, shortened: as §4

With `O=C(Nc1ccccc1-c1cn2c(CN3CCNCC3)csc2n1)c1cnc2ccccc2n1` the Activity [1] was “Active”, the Activity [2] was “inactive” and the Activity [3] was 15%. For the same compound, the Activity [4] was “Active”, the Activity [5] was 25 ng/min/dL and the Activity [6] was 35%. The Activity [7] was 20%, the Activity [8] was 55% and the Activity [9] was “Active”. For the same compound, the Activity [10] was 40%, the Activity [11] was “Active” and the Activity [12] was “Active”. For the same compound, the Activity [13] was “Active”, the Activity [14] was “inactive” and the Activity [15] was 2490 mg/min/dL. For the same compound, the Activity [16] was 1.3, the Activity [17] was 1.5 and the Activity [18] was 1.9. For the same compound, the Activity [19] was 2, the Activity [20] was 781% and the EC50 [21] was 37 µM. The EC50 [22] was over 300 µM, the Activity [23] was “Active” and the Activity [24] was 5.9. It also gave an Activity [25] of 5.8, an Activity [26] of 5.6 and an Activity [27] of 1.6. It also gave a bioavailability [28] of 50%, a half-life [29] of 5 h and an AUC [30] of 7890 ng·h/mL. For the same compound, the bioavailability [31] was 25%, the half-life [32] was 8.4 h and the AUC [33] was 3710 ng·h/mL. For the same compound, the Activity [34] was 462 mg/h/dL.

From ChEMBL document CHEMBL1147981, “Small molecule activators of SIRT1 as therapeutics for the treatment of type 2 diabetes” (Nature, 2007)
